ChEMBL document CHEMBL5303300, “EUbOPEN Chemogenomics Library - Multiplex” (2023)
Several values for one entry are separate records, joined by “and”; a condition that tells them apart may be missing. Equal values may be shown once.

System: HEK-293T
Assay: Multiplex assay against HEK293T
Format: toxicity, cell-based
Details: human, number of replicates 2
Summary of the method: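 Live cells were stained at seeding with Hoechst33342, BioTracker Green Microtubule Cytoskeleton Dye, MitoTracker Red and Annexin V Alexa Fluor 680. Following compound addition, they were imaged on a CQ1 microscope at 37°C and 5% CO2 and gated by CellPathfinder machine learning into Hoechst high-intensity objects or normal cells, with normal cells split into healthy, pyknosed or fragmented nuclei and pyknosed cells into mitotic or apoptotic. Tubulin, mitochondrial-mass and membrane-permeability phenotypes are per cents of healthy-nucleus cells.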

[1] = 12 h, 1 µM, compound concentration 1 uM
[2] = 12 h, 10 µM, compound concentration 10 uM
[3] = 24 h, 1 µM, compound concentration 1 uM
[4] = 24 h, 10 µM, compound concentration 10 uM
[5] = 48 h, 1 µM, compound concentration 1 uM
[6] = 48 h, 10 µM, compound concentration 10 uM

C=CC(=O)Nc1ccc2[nH]c(=O)n(C3CCN(Cc4ccc(-c5ccc6c(c5)NC(=O)CO6)cc4)CC3)c2c1 [RL2578]
Population Apoptotic (%) [1]: 38% and 52%
Population Fragmented Nuclei (%) [1]: 3%
Population Healthy Nuclei (%) [1]: 85%
Population Hoechst High Intensity Objects (%) [1]: 8% and 6%
Population Membrane Permeable-Phenotype (%) [1]: 4% and 5%
Population Mitochondria Different-Phenotype (%) [1]: 17%
Population Mitotic Cells (%) [1]: 61% and 47%
Population Normal (%) [1]: 91% and 93%
Population Pyknosed Nuclei (%) [1]: 10% and 11%
Population Tubulin-Different-Phenotype (%) [1]: 66% and 57%
Total Cell Count [1]: 749 and 364
Population Apoptotic (%) [2]: 39% and 60%
Population Fragmented Nuclei (%) [2]: 2% and 1%
Population Healthy Nuclei (%) [2]: 92% and 89%
Population Hoechst High Intensity Objects (%) [2]: 6% and 10%
Population Membrane Permeable-Phenotype (%) [2]: 10% and 6%
Population Mitochondria Different-Phenotype (%) [2]: 39%
Population Mitotic Cells (%) [2]: 60% and 40%
Population Normal (%) [2]: 93% and 89%
Population Pyknosed Nuclei (%) [2]: 4% and 8%
Population Tubulin-Different-Phenotype (%) [2]: 97% and 96%
Total Cell Count [2]: 579 and 597
Population Apoptotic (%) [3]: 44% and 59%
Population Fragmented Nuclei (%) [3]: 6% and 4%
Population Healthy Nuclei (%) [3]: 86% and 88%
Population Hoechst High Intensity Objects (%) [3]: 4%
Population Membrane Permeable-Phenotype (%) [3]: 4% and 3%
Population Mitochondria Different-Phenotype (%) [3]: 7% and 9%
Population Mitotic Cells (%) [3]: 56% and 40%
Population Normal (%) [3]: 95%
Population Pyknosed Nuclei (%) [3]: 6% and 7%
Population Tubulin-Different-Phenotype (%) [3]: 42% and 38%
Total Cell Count [3]: 1138 and 534
Population Apoptotic (%) [4]: 53% and 81%
Population Fragmented Nuclei (%) [4]: 3% and 4%
Population Healthy Nuclei (%) [4]: 93% and 90%
Population Hoechst High Intensity Objects (%) [4]: 8% and 9%
Population Membrane Permeable-Phenotype (%) [4]: 5% and 2%
Population Mitochondria Different-Phenotype (%) [4]: 35% and 46%
Population Mitotic Cells (%) [4]: 46% and 18%
Population Normal (%) [4]: 91% and 90%
Population Pyknosed Nuclei (%) [4]: 2% and 4%
Population Tubulin-Different-Phenotype (%) [4]: 90% and 94%
Total Cell Count [4]: 626 and 621
Population Apoptotic (%) [5]: 16% and 19%
Population Fragmented Nuclei (%) [5]: 15% and 13%
Population Healthy Nuclei (%) [5]: 81% and 82%
Population Hoechst High Intensity Objects (%) [5]: 8% and 7%
Population Membrane Permeable-Phenotype (%) [5]: 6% and 4%
Population Mitochondria Different-Phenotype (%) [5]: 0% and 2%
Population Mitotic Cells (%) [5]: 83% and 80%
Population Normal (%) [5]: 91% and 92%
Population Pyknosed Nuclei (%) [5]: 2% and 3%
Population Tubulin-Different-Phenotype (%) [5]: 18% and 21%
Total Cell Count [5]: 2736 and 1194
Population Apoptotic (%) [6]: 32% and 60%
Population Fragmented Nuclei (%) [6]: 11% and 7%
Population Healthy Nuclei (%) [6]: 84% and 86%
Population Hoechst High Intensity Objects (%) [6]: 13%
Population Membrane Permeable-Phenotype (%) [6]: 3% and 1%
Population Mitochondria Different-Phenotype (%) [6]: 15% and 25%
Population Mitotic Cells (%) [6]: 67% and 40%
Population Normal (%) [6]: 86%
Population Pyknosed Nuclei (%) [6]: 4% and 6%
Population Tubulin-Different-Phenotype (%) [6]: 71% and 82%
Total Cell Count [6]: 795 and 718

CS(=O)(=O)c1ccc(C(=O)Nc2cccc(COc3ccc(Br)cc3CN3CC[C@H](O)C3)c2)cc1.O=CO
Population Apoptotic (%) [1]: 50% and 69%
Population Fragmented Nuclei (%) [1]: 2% and 3%
Population Healthy Nuclei (%) [1]: 72% and 70%
Population Normal (%) [1]: 87% and 88%
Total Cell Count [1]: 490 and 407
Population Apoptotic (%) [2]: 46%
Population Fragmented Nuclei (%) [2]: 3% and 2%
Population Healthy Nuclei (%) [2]: 85%
Population Normal (%) [2]: 93% and 94%
Total Cell Count [2]: 467 and 532
Population Fragmented Nuclei (%) [3]: 6% and 5%
Population Healthy Nuclei (%) [3]: 79% and 76%
Population Normal (%) [3]: 89% and 90%
Total Cell Count [3]: 663 and 599
Population Apoptotic (%) [4]: 57% and 66%
Population Fragmented Nuclei (%) [4]: 3% and 4%
Population Healthy Nuclei (%) [4]: 80% and 85%
Population Normal (%) [4]: 95% and 91%
Total Cell Count [4]: 543 and 659
Population Apoptotic (%) [5]: 46%
Population Fragmented Nuclei (%) [5]: 13% and 10%
Population Healthy Nuclei (%) [5]: 80% and 84%
Population Normal (%) [5]: 90%
Total Cell Count [5]: 1404 and 1241
Population Apoptotic (%) [6]: 32%
Population Fragmented Nuclei (%) [6]: 5% and 6%
Population Healthy Nuclei (%) [6]: 86%
Population Normal (%) [6]: 93% and 92%
Total Cell Count [6]: 812 and 937
